# Source: ChEMBL document CHEMBL1126705, “16 beta-([18F]fluoro)estrogens: systematic investigation of a new series of fluorine-18-labeled estrogens as potential imaging agents for estrogen-receptor-positive breast tumors” (J Med Chem, 1993)
# Key:
# Rattus norvegicus [1] = assay: Tested in vivo for the biodistribution in rat muscle at 1 hour after intravenous dose of 100 microCi of the drug and 15 ug of estradiol; assay type: ADME, organism-based, Muscle tissue
# How it was run: (§1)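 Immature (25-day-old) female Sprague-Dawley rats, ether-anesthetized, given the fluorine-18-labeled estrogen by femoral vein injection in 10% ethanol saline. […] Other groups were killed by decapitation at 1 or 3 h. Blood and organs were weighed and gamma-counted. Data are % injected dose/g, mean ± SD, typically n = 5 per group.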
# Rattus norvegicus [2] = assay: Tested in vivo for the biodistribution in blood of female rat after 3 hours following an intravenous dose of 100 microCi of drug in 10%ethanol saline; assay type: ADME, organism-based
# How it was run: (§2)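 Ether-anesthetized 25-day-old female Sprague-Dawley rats (~40–53 g) got the [18F] tracer in 10% ethanol saline via femoral vein. Rats were decapitated at 1 or 3 h, and blood and organs were weighed and gamma-counted. Values are % injected dose/g as mean ± SD, n = 5 per time point.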
# Rattus norvegicus [3] = assay: Tested in vivo for the biodistribution in rat uterus after 3 hours following an intravenous dose of 100 microCi of drug in 10%ethanol saline; assay type: ADME, organism-based; how it was run: as §1
# Rattus norvegicus [4] = assay: Tested in vivo for the biodistribution in rat uterus/blood at 1 hour after intravenous dose of 100 microCi of the drug and 15 ug of estradiol; assay type: ADME, organism-based
# How it was run: (§3)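 Female Sprague-Dawley rats, 25 days old (~40–53 g), ether-anesthetized, given the 18F-labeled estrogen iv via femoral vein in 10% ethanol saline. […] Others were sacrificed by decapitation at 1 or 3 h. Blood and organs were excised, weighed and gamma counted as % injected dose/g, mean ± SD, typically n = 5 (4–6).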
# [5] = Partition coefficient (logP); assay type: physicochemical; conditions: octanol/water
# How it was run: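 Octanol/water log P estimated from log k'w measured by reversed-phase HPLC (Minick method) on a C8 silica column.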
# Rattus norvegicus [6] = assay: Tested in vivo for the biodistribution in rat uterus at 1 hour after intravenous dose of 100 microCi of the drug and 15 micro g of estradiol; assay type: ADME, organism-based; how it was run: as §1
# Rattus norvegicus [7] = assay: Tested in vivo for the biodistribution in blood of female rat at 1 hour after intravenous dose of 100 microCi of drug in 10%ethanol saline; assay type: ADME, organism-based; how it was run: as §2
# Rattus norvegicus [8] = assay: Tested in vivo for the biodistribution in rat uterus/muscle at 1 hour after intravenous dose of 100 microCi of the drug and 15 ug of estradiol; assay type: ADME, organism-based, Muscle tissue; how it was run: as §3
# [9] = molecular target: T1, Alpha-fetoprotein (Rattus norvegicus) (UniProt P02773); assay: Relative binding affinity for Alphafetoprotein
# T1 sequence (whole entry): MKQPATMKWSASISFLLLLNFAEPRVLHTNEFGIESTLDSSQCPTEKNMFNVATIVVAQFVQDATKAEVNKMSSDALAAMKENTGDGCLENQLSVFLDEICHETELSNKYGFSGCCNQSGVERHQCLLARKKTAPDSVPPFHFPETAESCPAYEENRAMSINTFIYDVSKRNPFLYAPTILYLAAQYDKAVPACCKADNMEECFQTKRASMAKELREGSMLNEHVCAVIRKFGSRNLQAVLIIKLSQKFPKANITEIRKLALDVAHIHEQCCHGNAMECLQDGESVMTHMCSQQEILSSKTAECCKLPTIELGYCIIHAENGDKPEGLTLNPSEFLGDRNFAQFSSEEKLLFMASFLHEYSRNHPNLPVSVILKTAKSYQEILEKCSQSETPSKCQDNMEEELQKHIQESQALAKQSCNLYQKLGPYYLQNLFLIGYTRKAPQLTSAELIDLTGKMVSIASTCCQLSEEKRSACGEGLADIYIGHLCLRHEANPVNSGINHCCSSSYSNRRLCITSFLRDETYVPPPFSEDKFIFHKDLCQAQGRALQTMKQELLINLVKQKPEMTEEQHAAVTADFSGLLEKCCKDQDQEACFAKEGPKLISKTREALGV
# Rattus norvegicus [10] = assay: Tested in vivo for the biodistribution in rat bone at 1 hour after intravenous dose of 100 microCi of drug in 10%ethanol saline; assay type: ADME, organism-based, Bone element; how it was run: as §2
# Rattus norvegicus [11] = assay: Tested in vivo for the biodistribution in rat liver at 1 hour after intravenous dose of 100 microCi of drug in 10%ethanol saline; assay type: ADME, organism-based; how it was run: as §1
# Rattus norvegicus [12] = assay: Tested in vivo for the biodistribution in rat liver after 3 hours following an intravenous dose of 100 microCi of drug in 10%ethanol saline; assay type: ADME, organism-based; how it was run: as §1
# Rattus norvegicus [13] = assay: Tested in vivo for the biodistribution in rat fat after 3 hours following an intravenous dose of 100 microCi of drug in 10%ethanol saline; assay type: ADME, organism-based, Adipose tissue; how it was run: as §2
# Rattus norvegicus [14] = assay: Tested in vivo for the biodistribution in rat ovaries at 1 hour after intravenous dose of 100 microCi of the drug and 15 ug of estradiol; assay type: ADME, organism-based, Female gonad; how it was run: as §1
# Rattus norvegicus [15] = assay: Tested in vivo for the biodistribution in rat bone at 1 hour after intravenous dose of 100 microCi of the drug and 15 ug of estradiol; assay type: ADME, organism-based, Bone element
# Rattus norvegicus [16] = assay: Tested in vivo for the biodistribution in rat uterus/muscle after 3 hours following an intravenous dose of 100 microCi of drug in 10%ethanol saline; assay type: ADME, organism-based, Muscle tissue; how it was run: as §3
# Rattus norvegicus [17] = assay: Tested in vivo for the biodistribution in rat kidney after 3 hours following an intravenous dose of 100 microCi of drug in 10%ethanol saline; assay type: ADME, organism-based; how it was run: as §2
# Rattus norvegicus [18] = assay: Tested in vivo for the biodistribution in rat muscle after 3 hours following an intravenous dose of 100 microCi of drug in 10%ethanol saline; assay type: ADME, organism-based, Muscle tissue; how it was run: as §1
# Rattus norvegicus [19] = assay: Tested in vivo for the biodistribution in rat liver at 1 hour after intravenous dose of 100 microCi of the drug and 15 u g of estradiol; assay type: ADME, organism-based; how it was run: as §1
# [20] = molecular target: T2, Estrogen receptor (Rattus norvegicus) (UniProt P06211+Q62986)
# Rattus norvegicus [21] = assay: Tested in vivo for the biodistribution in rat bone after 3 hours following an intravenous dose of 100 microCi of drug in 10%ethanol saline; assay type: ADME, organism-based, Bone element; how it was run: as §2
# Rattus norvegicus [22] = assay: Tested in vivo for the biodistribution in rat muscle at 1 hour after intravenous dose of 100 microCi of drug in 10%ethanol saline; assay type: ADME, organism-based, Muscle tissue; how it was run: as §1
# Rattus norvegicus [23] = assay: Tested in vivo for the biodistribution in rat uterus at 1 hour after intravenous dose of 100 microCi of drug in 10%ethanol saline; assay type: ADME, organism-based; how it was run: as §1
# [24] = molecular target: T3, Sex hormone-binding globulin (Homo sapiens) (UniProt P04278); assay: Relative binding affinity against sex steroid binding protein (SBP)
# T3 sequence (whole entry): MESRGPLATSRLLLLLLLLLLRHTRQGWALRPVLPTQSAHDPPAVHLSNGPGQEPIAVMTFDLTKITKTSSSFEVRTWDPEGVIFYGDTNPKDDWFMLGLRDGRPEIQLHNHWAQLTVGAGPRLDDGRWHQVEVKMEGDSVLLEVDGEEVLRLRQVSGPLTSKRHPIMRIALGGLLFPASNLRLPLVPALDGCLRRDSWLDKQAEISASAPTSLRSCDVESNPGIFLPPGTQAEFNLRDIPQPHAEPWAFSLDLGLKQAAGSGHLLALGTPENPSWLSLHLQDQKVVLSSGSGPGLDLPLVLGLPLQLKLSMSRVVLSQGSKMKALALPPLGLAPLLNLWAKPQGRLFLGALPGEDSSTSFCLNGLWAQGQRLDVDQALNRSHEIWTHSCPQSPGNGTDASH
# Rattus norvegicus [25] = assay: Tested in vivo for the biodistribution in rat uterus/blood at 1 hour after intravenous dose of 100 microCi of drug in 10%ethanol saline; assay type: ADME, organism-based; how it was run: as §3
# Rattus norvegicus [26] = assay: Tested in vivo for the biodistribution in rat fat at 1 hour after intravenous dose of 100 microCi of drug in 10%ethanol saline; assay type: ADME, organism-based, Adipose tissue; how it was run: as §2
# Rattus norvegicus [27] = assay: Tested in vivo for the biodistribution in rat kidney at 1 hour after intravenous dose of 100 microCi of drug in 10%ethanol saline; assay type: ADME, organism-based; how it was run: as §2
# Rattus norvegicus [28] = assay: Tested in vivo for the biodistribution in rat kidney at 1 hour after intravenous dose of 100 microCi of the drug and 15 u g of estradiol; assay type: ADME, organism-based
# Rattus norvegicus [29] = assay: Tested in vivo for the biodistribution in rat fat at 1 hour after intravenous dose of 100 microCi of the drug and 15 ug of estradiol; assay type: ADME, organism-based, Adipose tissue
# Rattus norvegicus [30] = assay: Tested in vivo for the biodistribution in rat ovaries after 3 hours following an intravenous dose of 100 microCi of drug in 10%ethanol saline; assay type: ADME, organism-based, Female gonad; how it was run: as §1
# Rattus norvegicus [31] = assay: Tested in vivo for the biodistribution in rat ovaries at 1 hour after intravenous dose of 100 microCi of drug in 10%ethanol saline; assay type: ADME, organism-based, Female gonad; how it was run: as §1
# Rattus norvegicus [32] = assay: Tested in vivo for the biodistribution in rat uterus/blood after 3 hours following an intravenous dose of 100 microCi of drug in 10%ethanol saline; assay type: ADME, organism-based; how it was run: as §3
# Rattus norvegicus [33] = assay: Tested in vivo for the biodistribution in rat uterus/muscle at 1 hour after intravenous dose of 100 microCi of drug in 10%ethanol saline; assay type: ADME, organism-based, Muscle tissue; how it was run: as §3
# Rattus norvegicus [34] = assay: Tested in vivo for the biodistribution in blood of female rat at 1 hour after intravenous dose of 100 microCi of the drug and 15 u g of estradiol; assay type: ADME, organism-based
# [35] = molecular target: T2, Estrogen receptor (Rattus norvegicus); remark: listed apart in the source
structure (smiles),measurement,setting,value
C#C[C@]1(O)[C@@H](F)C[C@H]2[C@@H]3CCc4cc(O)ccc4[C@H]3CC[C@@]21C,Injected,Rattus norvegicus [1],0.22%
same,Injected,Rattus norvegicus [2],0.358%
same,Injected,Rattus norvegicus [3],4.31%
same,Injected,Rattus norvegicus [4],0.92%
same,logP,[5],3.3
same,Injected,Rattus norvegicus [6],0.533%
same,Injected,Rattus norvegicus [7],0.449%
same,Injected,Rattus norvegicus [8],2.424%
same,relative binding affinity (RBA),[9],22
same,Injected,Rattus norvegicus [10],0.608%
same,Injected,Rattus norvegicus [11],2.249%
same,Injected,Rattus norvegicus [12],2.204%
same,Injected,Rattus norvegicus [13],0.122%
same,Injected,Rattus norvegicus [14],0.863%
same,Injected,Rattus norvegicus [15],0.635%
same,Injected,Rattus norvegicus [16],32.37%
same,Injected,Rattus norvegicus [17],0.376%
same,Injected,Rattus norvegicus [18],0.133%
same,Injected,Rattus norvegicus [19],2.412%
same,NSB,[20],1.04
same,Injected,Rattus norvegicus [21],0.557%
same,Injected,Rattus norvegicus [22],0.307%
same,Injected,Rattus norvegicus [23],7.466%
same,relative binding affinity (RBA),[24],0.589
same,Injected,Rattus norvegicus [25],16.87%
same,Injected,Rattus norvegicus [26],0.337%
same,Injected,Rattus norvegicus [27],0.906%
same,Injected,Rattus norvegicus [28],0.752%
same,Injected,Rattus norvegicus [29],0.206%
same,Injected,Rattus norvegicus [30],1.274%
same,Injected,Rattus norvegicus [31],2.159%
same,Injected,Rattus norvegicus [32],12.21%
same,Injected,Rattus norvegicus [33],24.42%
same,Injected,Rattus norvegicus [34],0.576%
same,BSI,[35],27
